Reference: ChEMBL document CHEMBL1128416, “Synthesis and evaluation of 6,7-dihydroxy-2,3,4,8,9,13b-hexahydro-1H- benzo[6,7]cyclohepta[1,2,3-ef][3]benzazepine, 6,7-dihydroxy- 1,2,3,4,8,12b-hexahydroanthr[10,4a,4-cd]azepine, and 10-(aminomethyl)-9,10- dihydro-1,2-dihydroxyanthracene as conformationally restricted analogs of …” (J Med Chem, 1995)

What was measured:
Conditions in all cases: Striatum; Membrane
[1] = target: D(1A) dopamine receptor (Rattus norvegicus) (UniProt P18901); assay: Binding affinity to the dopamine receptor D1 by displacing [3H]-SCH- 23390 radio-ligand in rat striatal membranes by using radioligand competition assay.; format: cell membranes
In short: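 Striata from male Sprague-Dawley rats (200–400 g), fresh or stored at -70 °C. Homogenized in ice-cold 50 mM HEPES with 4.0 mM MgCl2, pH 7.4, washed twice by centrifugation at 27000g, and resuspended at ~2.0 mg wet weight/mL. Membranes were incubated with 0.3 nM [3H]SCH 23390 and increasing test concentrations for 15 min at 37 °C. Nonspecific binding defined with 1 μM SCH 23390. Filtered, scintillation counted, IC50 derived.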

[2] = target: D(2) dopamine receptor (Rattus norvegicus) (UniProt P61169); assay: Binding affinity towards Dopamine receptor D2 by displacing [3H]spiperone radio-ligand in rat striatal membranes by using radioligand competition assay.; format: cell membranes
In short: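 Same rat striatal membrane preparation as the D1 assay: HEPES/MgCl2 buffer, pH 7.4, 37 °C incubation, filtration and scintillation counting. [3H]spiperone was the radioligand, competed with increasing test concentrations. IC50 derived from the displacement data.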

[3] = target: D(1A) dopamine receptor (Rattus norvegicus) (UniProt P18901)

D(2) dopamine receptor (Rattus norvegicus), sequence (P61169 whole entry): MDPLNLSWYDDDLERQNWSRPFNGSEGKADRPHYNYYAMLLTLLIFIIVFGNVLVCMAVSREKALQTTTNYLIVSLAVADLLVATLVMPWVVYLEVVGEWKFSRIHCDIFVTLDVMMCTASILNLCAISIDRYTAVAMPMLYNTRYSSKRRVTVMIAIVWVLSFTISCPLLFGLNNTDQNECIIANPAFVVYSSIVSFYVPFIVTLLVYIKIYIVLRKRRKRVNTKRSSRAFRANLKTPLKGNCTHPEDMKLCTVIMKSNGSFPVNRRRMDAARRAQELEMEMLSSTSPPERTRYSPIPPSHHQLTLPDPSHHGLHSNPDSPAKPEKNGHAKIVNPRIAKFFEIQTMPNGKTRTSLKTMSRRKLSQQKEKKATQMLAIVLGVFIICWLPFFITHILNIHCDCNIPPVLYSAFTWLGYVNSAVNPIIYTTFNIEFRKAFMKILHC
D(1A) dopamine receptor (Rattus norvegicus), sequence (P18901 whole entry): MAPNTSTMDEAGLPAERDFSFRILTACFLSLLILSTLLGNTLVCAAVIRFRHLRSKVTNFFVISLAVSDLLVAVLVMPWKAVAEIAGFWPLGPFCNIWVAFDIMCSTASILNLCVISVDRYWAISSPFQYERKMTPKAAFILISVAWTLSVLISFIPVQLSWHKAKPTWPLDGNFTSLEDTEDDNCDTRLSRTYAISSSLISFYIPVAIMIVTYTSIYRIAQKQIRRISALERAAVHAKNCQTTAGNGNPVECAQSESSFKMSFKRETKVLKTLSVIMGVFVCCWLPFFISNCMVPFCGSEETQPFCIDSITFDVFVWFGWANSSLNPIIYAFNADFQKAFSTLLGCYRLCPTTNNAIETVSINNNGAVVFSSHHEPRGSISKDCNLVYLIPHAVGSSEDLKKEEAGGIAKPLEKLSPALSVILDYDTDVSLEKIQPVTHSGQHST

Compound	K0.5 [1] [nM]	K0.5 [2] [nM]	K0.5 [3] [nM]
Oc1cc2c3c(c1O)CCc1ccccc1C3CNCC2 (stereo not given)	372	2150	
Oc1cc2c3c(c1O)Cc1ccccc1C3CNCC2 (stereo not given)	590	1250	
Oc1cc2c(cc1O)[C@@H](c1ccccc1)CNCC2	11.1	1870	
NCC1c2ccccc2Cc2c1ccc(O)c2O (stereo not given)	> 2500	> 2500	
Oc1cc2c(cc1O)[C@H]1c3ccccc3CN[C@@H]1CC2		29	2.4
